Laboratory results published in ChEMBL document CHEMBL1141374 (J Med Chem, 2007).

What was measured:
SK-OV-3 = assay: Growth inhibition in SKOV3 cells; format: functional; details: Homo sapiens
CAKI-1 = assay: Growth inhibition in CAK1-1 cells; format: functional; details: Homo sapiens
SF-268 = assay: Growth inhibition in SF268 cells; format: functional; details: Homo sapiens
HL-60 = assay: Growth inhibition in HL60 cells; format: functional; details: Homo sapiens
ACHN = assay: Growth inhibition in ACHN cells; format: functional; details: Homo sapiens
UACC-62 = assay: Growth inhibition in UACC62 cells; format: functional; details: Homo sapiens
TK-10 = assay: Growth inhibition in TK10 cells; format: functional; details: Homo sapiens
ZR-75-1 = assay: Cytotoxicity against ZR-75-1 cell line; format: cell-based; details: Homo sapiens
Summary of the method: (§1)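 Log-phase cells were diluted to 20 000–30 000 cells/mL, seeded, and left to attach overnight. They were then exposed to compounds at 10^–5–10^–12 M for 72 h at 37 °C in 5% CO2. Viable cells were measured by MTT, with absorbance read at 595 nm. Each compound ran in triplicate in at least three independent assays. IC50 came from nonlinear regression, and average values were reported.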

U-251 = assay: Growth inhibition in U251cells; format: functional; details: Homo sapiens
NCI-H226 = assay: Growth inhibition in NCI-H226 cells; format: functional; details: Homo sapiens
OVCAR-3 = assay: Growth inhibition in OVCAR-3 cells; format: functional; details: Homo sapiens
MCF7 = assay: Growth inhibition in MCF7 cells; format: functional; details: Homo sapiens
NCI-H23 = assay: Growth inhibition in NCI-H23 cells; format: functional; details: Homo sapiens
COLO 205 = assay: Growth inhibition in COLO205 cells; format: functional; details: Homo sapiens
NCI-H522 = assay: Growth inhibition in NCI-H522 cells; format: functional; details: Homo sapiens
BT-549 = assay: Growth inhibition in BT549 cells; format: functional; details: Homo sapiens
OVCAR-5 = assay: Growth inhibition in OVCAR5 cells; format: functional; details: Homo sapiens
[1] = Growth inhibition in HCC15 cells; format: functional; details: Homo sapiens
KM12 = assay: Growth inhibition in KM12 cells; format: functional; details: Homo sapiens
HeLa = assay: Cytotoxicity against HeLa cell line; format: cell-based; details: Homo sapiens; summary of the method: as §1
HOP-62 = assay: Growth inhibition in HOP62 cells; format: functional; details: Homo sapiens
IGROV-1 = assay: Growth inhibition in IGROV1 cells; format: functional; details: Homo sapiens
A498 = assay: Growth inhibition in A498 cells; format: functional; details: Homo sapiens
SF-539 = assay: Growth inhibition in SF539 cells; format: functional; details: Homo sapiens
786-0 = assay: Growth inhibition in 786-0 cells; format: functional; details: Homo sapiens
NCI/ADR-RES = assay: Growth inhibition in NCI/ADR-RES cells; format: functional; details: Homo sapiens
T47D = assay: Growth inhibition in T47D cells; format: functional; details: Homo sapiens
M14 = assay: Growth inhibition in M14 cells; format: functional; details: Homo sapiens
[2] = Cytotoxicity against KB-3-1 cell line; format: cell-based; details: Homo sapiens; summary of the method: as §1
EKVX = assay: Growth inhibition in EKVX cells; format: functional; details: Homo sapiens
[3] = Growth inhibition in MDA-MB-231/ATCC cells; format: functional; details: Homo sapiens
DU-145 = assay: Growth inhibition in DU145 cells; format: functional; details: Homo sapiens
MDA-MB-435 = assay: Growth inhibition in MDA-MB-435 cells; format: functional; details: Homo sapiens
PC-3 = assay: Growth inhibition in PC3 cells; format: functional; details: Homo sapiens
[4] = Cytotoxicity against P-glycoprotein-overexpressing KB-V1 cell line; format: cell-based; details: Homo sapiens; summary of the method: as §1
HT-29 = assay: Growth inhibition in HT29 cells; format: functional; details: Homo sapiens
[5] = Growth inhibition in HCC116 cells; format: functional; details: Homo sapiens
UO-31 = assay: Growth inhibition in UO31 cells; format: functional; details: Homo sapiens
SK-MEL-28 = assay: Growth inhibition in SK-MEL-28 cells; format: functional; details: Homo sapiens
A549 = assay: Growth inhibition in A549 cells; format: functional; details: Homo sapiens
SNB-75 = assay: Growth inhibition in SNB75 cells; format: functional; details: Homo sapiens
OVCAR-8 = assay: Growth inhibition in OVCAR8 cells; format: functional; details: Homo sapiens
SN12C = assay: Growth inhibition in SN12C cells; format: functional; details: Homo sapiens
SF-295 = assay: Growth inhibition in SF295 cells; format: functional; details: Homo sapiens
RXF 393 = assay: Growth inhibition in RXF393 cells; format: functional; details: Homo sapiens
UACC-257 = assay: Growth inhibition in UACC257 cells; format: functional; details: Homo sapiens
SK-MEL-2 = assay: Growth inhibition in SK-MEL-2 cells; format: functional; details: Homo sapiens
OVCAR-4 = assay: Growth inhibition in OVCAR4 cells; format: functional; details: Homo sapiens
HCT-116 = assay: Cytotoxicity against HCT116 cell line; format: cell-based; details: Homo sapiens; summary of the method: as §1
SNB-19 = assay: Growth inhibition in SNB19 cells; format: functional; details: Homo sapiens
CCRF-CEM = assay: Growth inhibition in CCRF-CEM cells; format: functional; details: Homo sapiens
SW-620 = assay: Growth inhibition in SW620 cells; format: functional; details: Homo sapiens
SK-MEL-5 = assay: Growth inhibition in SK-MEL-5 cells; format: functional; details: Homo sapiens
HOP-92 = assay: Growth inhibition in HOP92 cells; format: functional; details: Homo sapiens
HCC 2998 = assay: Growth inhibition in HCC2998 cells; format: functional; details: Homo sapiens
K562 = assay: Growth inhibition in K562 cells; format: functional; details: Homo sapiens
Tubulin = assay: Inhibition of tubulin polymerization; format: protein-complex assay, Homo sapiens
Summary of the method: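 Kit-based assay run per the manufacturer's instructions. Tubulin (>99% pure, 3 mg/mL) in G-PEM buffer, in a prewarmed plate with compound at 0.03–30 μM. OD340 nm read every 60 s at 37 °C for 1 h.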

[6] = Growth inhibition in HS 578T cells; format: functional; details: Homo sapiens
LOX IMVI = assay: Growth inhibition in LOX IMVI cells; format: functional; details: Homo sapiens
NCI-H460 = assay: Growth inhibition in NCI-H460 cells; format: functional; details: Homo sapiens
NCI-H322M = assay: Growth inhibition in NCI-H322M cells; format: functional; details: Homo sapiens

- GI50 (SK-OV-3): 31.6 nM
- GI50 (HL-60): 41.7 nM
- GI50 (ACHN): 34.7 nM
- GI50 (U-251): 33.1 nM
- GI50 (NCI-H226): 85.1 µM
- GI50 (OVCAR-3): < 10 nM
- GI50 (MCF7): 43.6 nM
- GI50 (NCI-H23): 45.7 nM
- GI50 (COLO 205): 28.8 nM
- GI50 (NCI-H522): < 10 nM
- GI50 (BT-549): 37.1 nM
- GI50 (OVCAR-5): 47.9 nM
- GI50 (786-0): 32.4 nM
- GI50 (T47D): 44.7 nM
- GI50 (DU-145): < 10 nM
- GI50 (MDA-MB-435): < 10 nM
- GI50 (PC-3): 19.5 nM
- GI50 (HT-29): 22.9 nM
- GI50 (SK-MEL-28): < 10 nM
- GI50 (A549): 37.1 nM
- GI50 (OVCAR-8): 42.7 nM
- GI50 (SK-MEL-2): 166 nM
- GI50 (OVCAR-4): 1050 nM
- GI50 (CCRF-CEM): 32.4 nM
- GI50 (SW-620): 33.9 nM
- GI50 (SK-MEL-5): 14.1 nM
- GI50 (HCC 2998): 24 nM
- GI50 (K562): 14.8 nM
- IC50 (Tubulin): 3 µM
- GI50 (NCI-H460): 33.1 nM
- GI50 (NCI-H322M): < 10 nM
Compound: COc1cc(-c2nncn2-c2ccc3c(ccn3C)c2)cc(OC)c1OC
- GI50 (CAKI-1): < 10 nM
- GI50 (SF-268): < 10 nM
- GI50 (UACC-62): < 10 nM
- GI50 (TK-10): < 10 nM
- IC50 (ZR-75-1): 23.8 nM
- GI50 [1]: 35.5 nM
- GI50 (KM12): < 10 nM
- IC50 (HeLa): 8.73 nM
- GI50 (HOP-62): 18.6 nM
- GI50 (IGROV-1): 35.5 nM
- GI50 (A498): 15.8 nM
- GI50 (SF-539): < 10 nM
- GI50 (NCI/ADR-RES): 20.9 nM
- GI50 (M14): 18.6 nM
- IC50 [2]: 9.9 nM
- GI50 (EKVX): < 10 nM
- GI50 [3]: 30.9 nM
- IC50 [4]: 20.8 nM
- GI50 [5]: 30.9 nM
- GI50 (UO-31): 32.4 nM
- GI50 (SNB-75): 12.9 nM
- GI50 (SN12C): 63.1 nM
- GI50 (SF-295): < 10 nM
- GI50 (RXF 393): < 10 nM
- GI50 (UACC-257): 245 nM
- IC50 (HCT-116): 7.39 nM
- GI50 (SNB-19): 44.7 nM
- GI50 (HOP-92): 83.2 nM
- GI50 [6]: 16.2 nM
- GI50 (LOX IMVI): 56.2 nM
